Results of several laboratories.
Each line is one published result; the experiments were not run side by side.
Target: Calcium/calmodulin-dependent protein kinase type II subunit delta (CAMK2D, Homo sapiens, UniProt Q13557)

With `Nc1ncc(-c2nc(N3CCOCC3)nc(N3CCOCC3)n2)c(C(F)F)n1` the remaining binding was 66% (binding, competition with immobilised ligand; 10 µM).
With `Cn1cncc1[C@@](O)(COc1ccc(C#N)cc1-c1ccc(OC(F)(F)F)cc1)c1ccc(C#N)cc1` the remaining binding was 95% (cell-free assay, competition with immobilised ligand; 1 µM).
With `Cn1cc(-c2cc(F)cc(N3CCn4c(cc5c4CCCC5)C3=O)c2CO)cc(Nc2ccc(N3CCN(C4COC4)CC3)cn2)c1=O` the inhibition was 11% (enzyme activity, inhibitor; 0.1 µM).
The remaining signal of `O=c1[nH]c2ccccc2n1C1CCN(Cc2ccc(-c3[nH]c4cc5ncnc5cc4nc3-c3ccccc3)cc2)CC1` is reported as 97.7% (cell-free assay; 0.5 µM).
The inhibition of `Cn1cc(-c2cccc(N3CCc4c(sc5c4CC(C)(C)C5)C3=O)c2CO)cc(Nc2ccncn2)c1=O` is reported as 3% (enzyme activity, inhibitor; 1 µM).
For `COc1ncccc1-c1cnn2ccc(N3CCN(C(=O)OC(C)C)CC3)nc12`, the remaining binding was 83% (binding, competition with immobilised ligand; 1 µM).
`CC(C)(C)c1cc(C=C(C#N)C#N)cc(Br)c1O` gave a remaining activity of 96% (enzyme activity, inhibitor; 0.5 µM).
With `Cc1nn(C)cc1-c1nc2c(N3CCN(Cc4ccc(Cl)cc4)CC3)c(Cl)cnc2[nH]1` the remaining binding was 94% (binding, competition with immobilised ligand; 1 µM).
